Format in all cases: functional
One test concerns Gloeophyllum trabeum. As to the kind of experiment: Antifungal activity against Gloeophyllum trabeum BCRC 31614 (wood decay fungi) assessed as reduction of fungi mycelium growth at 100 ug/ml. An outline of the steps: (§1)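 Fungi kept on potato dextrose agar at 4 °C. Samples dissolved in 150 μL ethanol and mixed into 15 mL PDA to give the final concentration. A 5 mm mycelial plug from the culture edge was placed centrally on each 9-cm plate. Plates were held in the dark at 26 ± 2 °C and 70% RH. Antifungal index was scored once control plates without test material were fully overgrown.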

The next test has as its system Lenzites betulinus. The test is described as follows: Antifungal activity against Lenzites betulinus BCRC 35296 assessed as reduction of fungi mycelium growth at 100 ug/ml. An outline of the steps: as §1
The subject of another test is Trametes versicolor. The test is described as follows: Antifungal activity against Trametes versicolor BCRC 35253 wood decay fungi assessed as reduction of fungi mycelium growth at 100 ug/ml. An outline of the steps:
as §1

The next test concerns Laetiporus sulphureus. As to the kind of experiment: Antifungal activity against Laetiporus sulphureus BCRC 35305 (wood decay fungi) assessed as reduction of fungi mycelium growth at 100 ug/ml. The method in brief:
as §1

As usually defined, the inhibition is the share of the control response that was lost under treatment. Consider `C[C@@H]1CC[C@H]2C(C)(C)[C@H]3C[C@@]12CC[C@@]3(C)O` [CEDROL], for which the inhibition at 100 µg/mL is 68.3% with Gloeophyllum trabeum, 95.5% with Lenzites betulinus, 74.8% in the test on Trametes versicolor and 100% in the test on Laetiporus sulphureus.

For `CCCCCCCCCC[N+](C)(C)CCCCCCCCCC` [DIDECYLDIMETHYLAMMONIUM CHLORIDE], the inhibition at 100 µg/mL in the test on Gloeophyllum trabeum, in the test with Lenzites betulinus, with Trametes versicolor and in the test on Laetiporus sulphureus was 100% each time.

Take `C=CC(=C)CC[C@@H]1[C@@]2(C)CCCC(C)(C)[C@@H]2CC[C@@]1(C)O` [ISOABIENOL]: the inhibition at 100 µg/mL in the test on Gloeophyllum trabeum is 6.8%; in the test on Lenzites betulinus it was 25.6%; in the test with Trametes versicolor, 27.8%; in the test with Laetiporus sulphureus, 8.2%.

For `CC1=C[C@@H]2[C@@H](CC1)[C@@](C)(O)CC[C@H]2C(C)C` [T-CADINOL], the inhibition at 100 µg/mL in the test with Gloeophyllum trabeum stood at 100%; in the test on Lenzites betulinus, 100%; in the test with Trametes versicolor it was 51.4%; with Laetiporus sulphureus, 100%.

As for `CC1=C[C@H]2[C@H](C(C)C)CC[C@](C)(O)[C@H]2CC1` [T-MUUROLOL], the inhibition at 100 µg/mL turned out to be 100% with Gloeophyllum trabeum, 100% in the test with Lenzites betulinus, 39.5% with Trametes versicolor and 100% in the test with Laetiporus sulphureus.

(Values after ChEMBL document CHEMBL3045566, “Phytochemicals from Cunninghamia konishii Hayata act as antifungal agents” (2012).)
